Test results from publication PMC7931646 (The Journal of Experimental Medicine, 2021).

How the values were obtained:
Assay type in all cases: in vitro ADME
[1] = Liver microsomal stability, rat; settings: liver microsomes
Outline: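 Test compound at 1 µM was incubated for 30 min with liver microsomes at 1 mg/ml (human, rat or mouse). Result is percent of parent compound remaining.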

[2] = Plasma protein binding, equilibrium dialysis; settings: mouse
Outline: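 Equilibrium dialysis of test compound in human, rat or mouse plasma against buffer across a semipermeable membrane. Compound concentrations in both compartments were measured by LC/MS, and percent bound was derived from them.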

MDR1-MDCK permeability = settings: dog
Outline: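 Transport across MDR1-MDCK cell monolayers. Apparent permeability was measured in the apical-to-basolateral direction (× 10−6 cm/s). Efflux ratio was calculated as Papp B-A / Papp A-B.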

## COc1nc(-c2cc(C)c(N[C@@H](C)c3cc(F)cc(F)c3)nn2)ccc1-n1cnc(C)c1 [Compound 2, (S)-N-(1-(3,5-difluorophenyl)ethyl)-6-(6-methoxy-5-(4-methyl-1H-imidazol-1-yl)pyridin-2-yl)-4-methylpyridazin-3-amine]
[1]
  remaining at 0.5 h, 1 µM: 76%
[2]
  % PPB M: 99.9%
MDR1-MDCK permeability
  Papp A→B: 23.3 ×10⁻⁶ cm/s
